≈ marks a conversion by molar mass, not a printed value. Calls of active or inactive are those of the source. The calls are words filed in the database; no cut-off is given here.
Key:
[1] = system: Mycolicibacterium smegmatis MC2 155; experiment: Inhibition of STPK in Mycobacterium smegmatis MC2 155 expressing aminoglycoside phophotransferase-8 assessed as growth inhibition at 5 nmol/disk after 18 hrs in presence of kanamycin by paper disk method
[2] = system: Mycolicibacterium smegmatis; experiment: Antimycobacterial activity against Mycobacterium smegmatis atR33 assessed as decrease in drug resistance development at 10 ug/disc after 2 to 3 days by paper disc method; assay type: functional, organism-based
Outline: (§1)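 Mutant M. smegmatis strains were grown in Middlebrook 7H9/OADC/Tween/glycerol to OD600 1.2. Cultures were diluted 1:9:10 (culture:water:M290) and overlaid on M290 agar. Commercial or impregnated paper discs were applied and plates incubated 2–3 days at 37 °C. Inhibition halos were measured to 1 mm, run in triplicate, mean ± SD.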

[3] = system: Mycolicibacterium smegmatis; experiment: Antimycobacterial activity against Mycobacterium smegmatis atR37 assessed as decrease in drug resistance development at 10 ug/disc after 2 to 3 days by paper disc method; assay type: functional, organism-based
Outline: (§2)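 Drug-resistant M. smegmatis mc2 155 mutants, isolated on M290 agar with 3.5-4× MIC of compound and resistance re-confirmed, grown in Middlebrook 7H9 (OADC, 0.1% Tween-80, 0.4% glycerol) to OD600 1.2. Diluted 1:9:10 culture:water:M290 and poured as top layer on M290 agar. Impregnated paper discs applied; 37 °C for 2–3 days. Halos measured to nearest 1 mm; triplicates, mean ± SD versus control strain.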

[4] = system: Mycolicibacterium smegmatis; experiment: Antimycobacterial activity against Mycobacterium smegmatis atR9 assessed as decrease in drug resistance development at 10 ug/disc after 2 to 3 days by paper disc method; assay type: functional, organism-based; outline: as §2
[5] = system: Mycolicibacterium smegmatis; experiment: Antimycobacterial activity against Mycobacterium smegmatis atR10 assessed as decrease in drug resistance development at 10 ug/disc after 2 to 3 days by paper disc method; assay type: functional, organism-based; outline: as §1
[6] = system: Mycolicibacterium smegmatis; experiment: Antimycobacterial activity against Mycobacterium smegmatis atR10 assessed as decrease in drug resistance development at 10 nmol/disc after 2 to 3 days by paper disc method; assay type: functional, organism-based; outline: as §1
[7] = system: Mycolicibacterium smegmatis; experiment: Antimycobacterial activity against Mycobacterium smegmatis atR17 assessed as decrease in drug resistance at 10 nmol/disc after 2 to 3 days by paper disc method; assay type: functional, organism-based; outline: as §1
[8] = system: Mycolicibacterium smegmatis MC2 155; experiment: Inhibition of STPK in Mycobacterium smegmatis MC2 155 expressing aminoglycoside phophotransferase-8 assessed as growth inhibition at 100 nmol/disk after 18 hrs in presence of kanamycin by paper disk method
[9] = system: Mycolicibacterium smegmatis; experiment: Antimycobacterial activity against Mycobacterium smegmatis atR40 assessed as decrease in drug resistance development at 2 ug/disc after 2 to 3 days by paper disc method; assay type: functional, organism-based; outline: as §2
[10] = system: Mycolicibacterium smegmatis; experiment: Antimycobacterial activity against Mycobacterium smegmatis atR2 assessed as decrease in drug resistance development at 2 ug/disc after 2 to 3 days by paper disc method; assay type: functional, organism-based; outline: as §1
[11] = system: Mycolicibacterium smegmatis; experiment: Antimycobacterial activity against Mycobacterium smegmatis atR19 assessed as decrease in drug resistance development at 2 ug/disc after 2 to 3 days by paper disc method; assay type: functional, organism-based; outline: as §1
[12] = system: Mycobacterium tuberculosis; experiment: Antimycobacterial activity against Mycobacterium tuberculosis H37Rv in liquid medium; assay type: functional
Outline: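 M. tuberculosis H37Rv; MIC determined in liquid medium on the automated Bactec MGIT 960 system.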

[13] = system: Mycolicibacterium smegmatis; experiment: Antimycobacterial activity against Mycobacterium smegmatis MC2 155 in liquid medium after 48 hrs by two-fold serial dilution method; assay type: functional; settings: MC2 155, 48 h
Outline: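 M. smegmatis mc2 155 grown overnight in Lemco-Tw broth, diluted 1:200 in fresh broth. […] Top wells could carry 4% DMSO. Incubated 48 h at 37 °C with shaking at 250 rpm. MIC is the lowest concentration with no visible growth.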

[14] = system: Mycolicibacterium smegmatis; experiment: Antimycobacterial activity against Mycobacterium smegmatis MC2 155 in solid medium by two-fold serial dilution method; assay type: functional
Outline: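 M290 soybean-casein agar plates carried two-fold compound dilutions, 8–64 or 8–128 µg/ml, some with extra 20 or 25 µg/ml plates.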

[15] = system: Mycolicibacterium smegmatis; experiment: Antimycobacterial activity against Mycobacterium smegmatis atR9 in liquid medium after 48 hrs by two-fold serial dilution method; assay type: functional; settings: atR9, 48 h
Outline: (§3)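 M. smegmatis resistant mutants were isolated on M290 agar containing 3.5-4× MIC of the test compound at 30°C and resistance was reconfirmed. MIC was then run in Lemco-Tw broth (Tween-80 0.05%). An overnight culture was diluted 1:200, and two-fold serial dilutions in DMSO were added. Plates were incubated at 37°C and 250 rpm for 48 h. MIC was read as the lowest concentration with no visible growth.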

[16] = system: Mycolicibacterium smegmatis; experiment: Antimycobacterial activity against Mycobacterium smegmatis atR14 in liquid medium after 48 hrs by two-fold serial dilution method; assay type: functional; settings: atR14, 48 h; outline: as §3
[17] = system: Mycolicibacterium smegmatis; experiment: Antimycobacterial activity against Mycobacterium smegmatis atR17 in liquid medium after 48 hrs by two-fold serial dilution method; assay type: functional; settings: atR17, 48 h; outline: as §3
[18] = system: Mycolicibacterium smegmatis; experiment: Antimycobacterial activity against Mycobacterium smegmatis atR19 in liquid medium after 48 hrs by two-fold serial dilution method; assay type: functional; settings: atR19, 48 h; outline: as §3
[19] = system: Mycolicibacterium smegmatis; experiment: Antimycobacterial activity against Mycobacterium smegmatis atR1 in liquid medium after 48 hrs by two-fold serial dilution method; assay type: functional; settings: atR1, 48 h; outline: as §3
[20] = system: Mycolicibacterium smegmatis; experiment: Antimycobacterial activity against Mycobacterium smegmatis atR8 in liquid medium after 48 hrs by two-fold serial dilution method; assay type: functional; settings: atR8, 48 h; outline: as §3
[21] = system: Mycolicibacterium smegmatis; experiment: Antimycobacterial activity against Mycobacterium smegmatis atR10 in liquid medium after 48 hrs by two-fold serial dilution method; assay type: functional; settings: atR10, 48 h; outline: as §3
[22] = system: Mycolicibacterium smegmatis; experiment: Antimycobacterial activity against Mycobacterium smegmatis atR11 in liquid medium after 48 hrs by two-fold serial dilution method; assay type: functional; settings: atR11, 48 h; outline: as §3
[23] = system: Mycolicibacterium smegmatis; experiment: Antimycobacterial activity against Mycobacterium smegmatis atR33 in liquid medium after 48 hrs by two-fold serial dilution method; assay type: functional; settings: atR33, 48 h; outline: as §3
[24] = system: Mycolicibacterium smegmatis; experiment: Antimycobacterial activity against Mycobacterium smegmatis atR37 in liquid medium after 48 hrs by two-fold serial dilution method; assay type: functional; settings: atR37, 48 h; outline: as §3
[25] = system: Mycolicibacterium smegmatis; experiment: Antimycobacterial activity against Mycobacterium smegmatis atR40 in liquid medium after 48 hrs by two-fold serial dilution method; assay type: functional; settings: atR40, 48 h; outline: as §3
[26] = system: Mycolicibacterium smegmatis; experiment: Antimycobacterial activity against Mycobacterium smegmatis atR2 in liquid medium after 48 hrs by two-fold serial dilution method; assay type: functional; settings: atR2, 48 h; outline: as §3
[27] = system: Mycolicibacterium smegmatis; experiment: Antimycobacterial activity against Mycobacterium smegmatis atR1 assessed as decrease in drug resistance development at 300 nmol/disc after 2 to 3 days by paper disc method; assay type: functional, organism-based; outline: as §1
[28] = system: Mycolicibacterium smegmatis; experiment: Antimycobacterial activity against Mycobacterium smegmatis atR2 assessed as decrease in drug resistance development at 300 nmol/disc after 2 to 3 days by paper disc method; assay type: functional, organism-based; outline: as §1
[29] = system: Mycolicibacterium smegmatis; experiment: Antimycobacterial activity against Mycobacterium smegmatis atR11 assessed as decrease in drug resistance development at 300 nmol/disc after 2 to 3 days by paper disc method; assay type: functional, organism-based; outline: as §1
[30] = system: Mycolicibacterium smegmatis; experiment: Antimycobacterial activity against Mycobacterium smegmatis atR8 assessed as decrease in drug resistance development at 300 nmol/disc after 2 to 3 days by paper disc method; assay type: functional, organism-based; outline: as §2
[31] = system: Mycolicibacterium smegmatis; experiment: Antimycobacterial activity against Mycobacterium smegmatis atR10 assessed as decrease in drug resistance development at 300 nmol/disc after 2 to 3 days by paper disc method; assay type: functional, organism-based; outline: as §1
[32] = system: Mycolicibacterium smegmatis; experiment: Antimycobacterial activity against Mycobacterium smegmatis atR14 assessed as decrease in drug resistance development at 300 nmol/disc after 2 to 3 days by paper disc method; assay type: functional, organism-based; outline: as §1
[33] = system: Mycolicibacterium smegmatis; experiment: Antimycobacterial activity against Mycobacterium smegmatis atR17 assessed as decrease in drug resistance development at 300 nmol/disc after 2 to 3 days by paper disc method; assay type: functional, organism-based; outline: as §1
[34] = system: Mycolicibacterium smegmatis; experiment: Antimycobacterial activity against Mycobacterium smegmatis atR19 assessed as decrease in drug resistance development at 300 nmol/disc after 2 to 3 days by paper disc method; assay type: functional, organism-based; outline: as §1
[35] = system: Mycolicibacterium smegmatis; experiment: Antimycobacterial activity against Mycobacterium smegmatis atR33 assessed as decrease in drug resistance development at 300 nmol/disc after 2 to 3 days by paper disc method; assay type: functional, organism-based; outline: as §1
[36] = system: Mycolicibacterium smegmatis; experiment: Antimycobacterial activity against Mycobacterium smegmatis atR37 assessed as decrease in drug resistance development at 300 nmol/disc after 2 to 3 days by paper disc method; assay type: functional, organism-based; outline: as §2
[37] = system: Mycolicibacterium smegmatis; experiment: Antimycobacterial activity against Mycobacterium smegmatis atR40 assessed as decrease in drug resistance development at 300 nmol/disc after 2 to 3 days by paper disc method; assay type: functional, organism-based; outline: as §2

## Cc1cc(C)n(-c2nnc3nc(-c4ccccc4)c(SC(C)C)n3n2)n1
[1]
  inhibition zone (IZ): 11 mm

## C[C@@H](O)[C@H]1C(=O)N2C(C(=O)O)=C(SCCNC=N)C[C@H]12
[2]
  Activity: inactive
[3]
  Activity: inactive
[4]
  Activity: inactive
[5]
  Activity: inactive

## O=C1c2c(O)ccc(O)c2C(=O)c2c(NCCNCCO)ccc(NCCNCCO)c21
[6]
  Activity: inactive
[7]
  Activity: inactive

## COc1ccc(OC)c(Sc2cnc3nnc(-n4nc(C)cc4C)nn23)c1
[8]
  inhibition zone (IZ): 9.3 mm

## CC1COc2c(N3CCN(C)CC3)c(F)cc3c(=O)c(C(=O)O)cn1c23 (stereo not drawn)
[9]
  Activity: inactive
[10]
  Activity: inactive
[11]
  Activity: inactive

## Cc1cc(C)n(-c2nnc3ncc(SCc4ccccc4)n3n2)n1
[8]
  inhibition zone (IZ): 13.7 mm
[12]
  MIC: 3 µM (≈ 1.01 µg/mL)
[13]
  MIC: 94.8 µM (≈ 32 µg/mL)
[14]
  MIC: 59.3 µM (≈ 20 µg/mL)
[15]
  MIC: > 64 µg/mL
[16]
  MIC: > 64 µg/mL
[17]
  MIC: > 64 µg/mL
[18]
  MIC: > 64 µg/mL
[19]
  MIC: > 64 µg/mL
[20]
  MIC: > 64 µg/mL
[21]
  MIC: > 64 µg/mL
[22]
  MIC: > 64 µg/mL
[23]
  MIC: > 64 µg/mL
[24]
  MIC: > 64 µg/mL
[25]
  MIC: > 64 µg/mL
[26]
  MIC: > 64 µg/mL
[27]
  Activity: inactive
[28]
  Activity: inactive
[29]
  Activity: inactive
[30]
  Activity: inactive
[31]
  Activity: inactive
[32]
  Activity: inactive
[33]
  Activity: inactive
[34]
  Activity: inactive
[35]
  Activity: inactive
[36]
  Activity: inactive
[37]
  Activity: inactive

— ChEMBL document CHEMBL4359813, “Synthesis and antimycobacterial activity of imidazo[1,2-b][1,2,4,5]tetrazines” (2019)
